Laboratory results as given in ChEMBL document CHEMBL4325919, “3,5-Disubstituted-indole-7-carboxamides as IKKβ Inhibitors: Optimization of Oral Activity via the C3 Substituent” (ACS Med Chem Lett, 2018).
In brackets after ≈: the same amount, converted by molar mass.

Legend:
[1] = target: T1, Inhibitor of nuclear factor kappa-B kinase subunit beta (Homo sapiens, UniProt O14920); experiment: Inhibition of recombinant human C-terminal GST-tagged IKKbeta (1 to 737 residues) expressed in baculovirus expression system using GST-IkBalpha substrate measured after 30 mins by TR-FRET assay
T1 sequence (O14920 whole entry): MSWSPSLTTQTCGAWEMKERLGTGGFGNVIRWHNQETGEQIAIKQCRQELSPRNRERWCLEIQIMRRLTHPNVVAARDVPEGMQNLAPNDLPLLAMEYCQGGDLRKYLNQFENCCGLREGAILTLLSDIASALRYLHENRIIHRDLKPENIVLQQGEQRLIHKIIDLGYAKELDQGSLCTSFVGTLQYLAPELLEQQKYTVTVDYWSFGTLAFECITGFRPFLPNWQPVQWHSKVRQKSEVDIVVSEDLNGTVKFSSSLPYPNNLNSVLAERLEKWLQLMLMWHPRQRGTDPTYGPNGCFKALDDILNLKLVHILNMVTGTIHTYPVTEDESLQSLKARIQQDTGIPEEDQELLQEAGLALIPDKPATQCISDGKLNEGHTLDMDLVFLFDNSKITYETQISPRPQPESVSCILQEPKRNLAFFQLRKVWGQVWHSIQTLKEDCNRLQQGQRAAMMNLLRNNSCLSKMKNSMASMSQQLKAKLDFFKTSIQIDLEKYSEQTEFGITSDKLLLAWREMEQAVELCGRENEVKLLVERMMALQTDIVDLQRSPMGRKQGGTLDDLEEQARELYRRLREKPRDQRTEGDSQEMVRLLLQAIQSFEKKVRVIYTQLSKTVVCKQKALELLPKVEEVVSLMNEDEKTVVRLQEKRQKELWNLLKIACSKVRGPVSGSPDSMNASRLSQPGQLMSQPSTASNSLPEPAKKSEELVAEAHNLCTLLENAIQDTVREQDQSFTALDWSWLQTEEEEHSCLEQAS
Method in brief: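 IKK pIC50 values are the mean of more than 2 determinations unless noted otherwise. Compounds were tested as racemic mixtures.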

[2] = Kinetic aqueous solubility of the compound by UV-HPLC analysis; assay type: physicochemical; conditions: buffer; read-out: Kinetic_solubility
[3] = Permeability of the compound by PAMPA; assay type: ADME; conditions: read-out: permeability
[4] = target: T1, Inhibitor of nuclear factor kappa-B kinase subunit beta; experiment: Inhibition of IKKbeta in human CD14-positive monocytes assessed as reduction in LPS-stimulated TNFalpha secretion preincubated for 30 mins followed by LPS stimulation and measured after 24 hrs by Alpha screen assay; assay type: cell-based
[5] = AUC in Sprague-Dawley rat at 2 mg/kg, po; assay type: ADME, organism-based; conditions: in vivo
Method in brief: (§1)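 Male Sprague Dawley rats, n=2 (n=3 for one compound). The i.v. leg used 5% DMSO with 20% Cavitron and the oral leg 5% DMSO with 6% Cavitron. Oral doses were 2 mg/kg, or 2.1 mg/kg where stated. The i.v. dose was 1 mg/kg. Clearance is plasma clearance.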

[6] = Plasma clearance in Sprague-Dawley rat at 2 mg/kg, po or 1 mg/kg, iv; assay type: ADME, organism-based; method in brief: as §1
[7] = Volume of distribution at steady state in Sprague-Dawley rat at 2 mg/kg, po or 1 mg/kg, iv; assay type: ADME, organism-based; conditions: in vivo, read-out: Vdss; method in brief: as §1
[8] = Half life in Sprague-Dawley rat at 2 mg/kg, po or 1 mg/kg, iv; assay type: ADME, organism-based; conditions: in vivo; method in brief: as §1
[9] = Oral bioavailability in Sprague-Dawley rat at 2 mg/kg; assay type: ADME, organism-based; conditions: in vivo; method in brief: as §1
Rattus norvegicus [10] = experiment: Antiinflammatory activity in LPS-induced rat neutrophilia model assessed as inhibition of LPS-induced increase in neutrophils in bronchoalveolar lavage at 100 umol/kg, po administered 30 mins prior to 20 mins nebulized LPS challenge and measured after 4 hrs by diff quick staining based hemocytometric method relative to control; assay type: functional
[11] = Kinetic aqueous solubility of the compound by chemiluminescent nitrogen detection assay; assay type: physicochemical; conditions: buffer; read-out: Kinetic_solubility
[12] = AUC in Beagle dog at 2.03 mg/kg, po; assay type: ADME, organism-based, Canis lupus familiaris; conditions: in vivo
Method in brief: (§2)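 Male Beagle dogs, n=3. Vehicles were 5% DMSO with 20% Cavitron for i.v. dosing at 1.11 mg/kg and 5% DMSO with 6% Cavitron for oral dosing at 2.03 mg/kg. Derived values were plasma clearance, steady-state volume of distribution, half-life and oral bioavailability.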

[13] = Plasma clearance in Beagle dog at 2.03 mg/kg, po or 1.11 mg/kg, iv; assay type: ADME, organism-based, Canis lupus familiaris; method in brief: as §2
[14] = Volume of distribution at steady state in Beagle dog at 2.03 mg/kg, po or 1.11 mg/kg, iv; assay type: ADME, organism-based, Canis lupus familiaris; conditions: in vivo, read-out: Vdss; method in brief: as §2
[15] = Half life in Beagle dog at 2.03 mg/kg, po or 1.11 mg/kg, iv; assay type: ADME, organism-based, Canis lupus familiaris; conditions: in vivo; method in brief: as §2
[16] = Oral bioavailability in Beagle dog at 2.03 mg/kg; assay type: ADME, organism-based, Canis lupus familiaris; conditions: in vivo; method in brief: as §2
Rattus norvegicus [17] = experiment: Anti-inflammatory activity in LPS-induced Lewis rat inflammation model assessed as inhibition of LPS-induced TNFalpha secretion in blood administered orally 30 mins prior to LPS challenge and measured after 2 hrs by ELISA; assay type: functional; conditions: po
Canis familiaris = experiment: Anti-inflammatory activity in inhaled LPS-induced Beagle dog lung neutrophilia model assessed as inhibition of LPS-induced increase in neutrophils in bronchoalveolar lavage administered orally 30 mins prior to LPS instillation and measured after […] by diff quick staining based hemocytometric method; assay type: functional; conditions: Canis lupus familiaris, po
Rattus norvegicus [18] = experiment: Antiinflammatory activity in LPS-induced rat neutrophilia model assessed as inhibition of LPS-induced increase in neutrophils in bronchoalveolar lavage at 50 umol/kg, po administered 30 mins prior to 20 mins nebulized LPS challenge and measured after 4 hrs by diff quick staining based hemocytometric method relative to control; assay type: functional

Row | Compound | IC50 [1] [nM] | solubility kinetic [2] [µM] | Papp [3] [×10⁻⁶ cm/s] | IC50 [4] [nM] | AUC [5] [ng·h/mL] | clearance [6] [mL/min/kg] | Vd [7] [L/kg] | half-life [8] [h] | bioavailability [9] [%] | other results
1 | NC(=O)c1cc(-c2ccccc2)cc2c(C3CCS(=O)(=O)C3)c[nH]c12 (centres undefined) | 100 | – | – | – | – | – | – | – | – | –
2 | CCS(=O)(=O)N1CCC(c2c[nH]c3c(C(N)=O)cc(-c4ccccc4)cc23)CC1 | – | – | 25 | 190 | 1220 | 16 | 1 | 1.15 | 58 | inhibition in vivo at 100 µmol/kg (Rattus norvegicus [10]): 30%
3 | CC(=O)CCc1c[nH]c2c(C(N)=O)cc(-c3ccccc3)cc12 | 126 | – | – | – | – | – | – | – | – | –
4 | NC(=O)c1cc(-c2ccccc2)cc2c(C3CCCS(=O)(=O)C3)c[nH]c12 (centres undefined) | 158 | – | – | – | – | – | – | – | – | –
5 | NC(=O)c1cc(-c2ccccc2)cc2c([C@@H]3C[C@H]4CC[C@@H](C3)S4(=O)=O)c[nH]c12 | 79.4 | – | – | – | – | – | – | – | – | –
6 | CC1(C)CC(=O)NC1c1c[nH]c2c(C(N)=O)cc(-c3ccccc3)cc12 (centres undefined) | 200 | – | – | – | – | – | – | – | – | –
7 | CN1C(=O)CCC1c1c[nH]c2c(C(N)=O)cc(-c3ccccc3)cc12 (centres undefined) | 501 | – | – | – | – | – | – | – | – | –
8 | NC(=O)c1cc(-c2ccccc2)cc2c(C3CCC(=O)CC3)c[nH]c12 | 501 | – | – | – | – | – | – | – | – | –
9 | NC(=O)c1cc(-c2ccccc2)cc2c(C3CCC(=O)N3)c[nH]c12 (centres undefined) | 39.8 | – | – | – | – | – | – | – | – | –
10 | CS(=O)(=O)CCc1c[nH]c2c(C(N)=O)cc(-c3ccccc3)cc12 | 63.1 | – | – | – | – | – | – | – | – | –
11 | NC(=O)c1cc(-c2ccccc2)cc2c(C3CCN(S(=O)(=O)CCCNC4CCCC4)CC3)c[nH]c12 | 20 | 85 (≈ 43.2 µg/mL) | 14 | – | – | – | – | – | – | –
12 | NC(=O)c1cc(-c2ccccc2)cc2c([C@H]3C[C@H]4CC[C@@H](C3)S4(=O)=O)c[nH]c12 | 39.8 | – | – | – | – | – | – | – | – | –
13 | NC(=O)c1cc(-c2ccccc2)cc2c(C3CCC(=O)C3)c[nH]c12 (centres undefined) | 79.4 | – | – | – | – | – | – | – | – | –
14 | NC(=O)c1cc(-c2ccccc2)cc2c(C3CCN(S(=O)(=O)CCCN4CCOCC4)CC3)c[nH]c12 | 31.6 | 36 (≈ 18.4 µg/mL) | 31.8 | 200 | 2030 | 8.9 | 0.43 | 1.18 | 53 | inhibition in vivo at 50 µmol/kg (Rattus norvegicus [18]): 30%
15 | NC(=O)c1cc(-c2ccccc2)cc2c(C3CCCC(=O)C3)c[nH]c12 (centres undefined) | 79.4 | – | – | – | – | – | – | – | – | –

The next lines start with results.

Row | IC50 [1] [nM] | solubility kinetic [2] [µM] | Papp [3] [×10⁻⁶ cm/s] | IC50 [4] [nM] | AUC [5] [ng·h/mL] | clearance [6] [mL/min/kg] | Vd [7] [L/kg] | half-life [8] [h] | bioavailability [9] [%] | Compound | other results
16 | 7.94 | 41 (≈ 20.4 µg/mL) | 31 | – | – | – | – | – | – | NC(=O)c1cc(-c2ccccc2)cc2c(C3CCN(S(=O)(=O)CCN4CCOCC4)CC3)c[nH]c12 | –
17 | 6.31 | 93 (≈ 48.6 µg/mL) | 29 | – | – | – | – | – | – | NC(=O)c1cc(-c2ccccc2)cc2c(C3CCN(S(=O)(=O)CCCN4CCCCCC4)CC3)c[nH]c12 | –
18 | 7.94 | – | 33 | 110 | 1430 | 51.1 | 7.2 | 2.34 | 115 | CC1(C)CC(c2c[nH]c3c(C(N)=O)cc(-c4ccccc4)cc23)CCS1(=O)=O (centres undefined) | solubility kinetic [11]: 39 µM (≈ 15.5 µg/mL)
19 | 7.94 | – | 28.3 | 130 | 1960 | 13.2 | 4.7 | 4.5 | 94.1 | CC1(C)C[C@H](c2c[nH]c3c(C(N)=O)cc(-c4ccc(F)cc4)cc23)CCS1(=O)=O | solubility kinetic [11]: 32 µM (≈ 13.3 µg/mL); AUC [12]: 8200 ng·h/mL; clearance [13]: 1.86 mL/min/kg; Vd [14]: 2.87 L/kg; half-life [15]: 20.9 h; bioavailability [16]: 65.3%; ED50 (Rattus norvegicus [17]): 21.7 µmol/kg; ED50 (Canis familiaris): 1.8 µmol/kg
20 | 10 | 185 (≈ 91.5 µg/mL) | 16 | 50 | 998 | 4 | 1 | 4.6 | 12 | NC(=O)c1cc(-c2ccccc2)cc2c(C3CCN(S(=O)(=O)CCCN4CCCC4)CC3)c[nH]c12 | –
21 | 20 | – | – | – | – | – | – | – | – | CC1(C)CC(c2c[nH]c3c(C(N)=O)cc(-c4ccccc4)cc23)NC1=O (centres undefined) | –
22 | 7.94 | 33 (≈ 14.1 µg/mL) | 0.3 | 140 | 48 | 14 | 3 | 4.43 | 3 | NCCS(=O)(=O)N1CCC(c2c[nH]c3c(C(N)=O)cc(-c4ccccc4)cc23)CC1 | –
23 | 12.6 | – | 28 | 50 to 810 | 1270 | 23.5 | 3.7 | 2.2 | 47.4 | NC(=O)c1cc(-c2ccc(F)cc2)cc2c(C3CCS(=O)(=O)CC3)c[nH]c12 | –
24 | 10 | 130 (≈ 47.9 µg/mL) | 27.7 | 80 | 904 | 35 | 2.8 | 1.58 | 97 | NC(=O)c1cc(-c2ccccc2)cc2c(C3CCS(=O)(=O)CC3)c[nH]c12 | AUC [12]: 753 ng·h/mL; clearance [13]: 23.6 mL/min/kg; Vd [14]: 1.54 L/kg; half-life [15]: 0.949 h; bioavailability [16]: 52.6%; ED50 (Rattus norvegicus [17]): 7.6 µmol/kg; ED50 (Canis familiaris): 2.9 µmol/kg
25 | 7.94 | 162 (≈ 82.4 µg/mL) | 24 | – | – | – | – | – | – | NC(=O)c1cc(-c2ccccc2)cc2c(C3CCN(S(=O)(=O)CCCN4CCCCC4)CC3)c[nH]c12 | –
26 | 15.8 | 173 (≈ 85.9 µg/mL) | 20 | 190 | – | – | – | – | – | CCN(CC)CCCS(=O)(=O)N1CCC(c2c[nH]c3c(C(N)=O)cc(-c4ccccc4)cc23)CC1 | –
